Laboratory results reported in ChEMBL document CHEMBL1938334, “Quinoline tricyclic derivatives. Design, synthesis and evaluation of the antiviral activity of three new classes of RNA-dependent RNA polymerase inhibitors” (Bioorg Med Chem, 2011).

What was measured:
[1] = Cytotoxicity against human MT4 cells after 96 hrs by MTT assay; format: cell-based
In short: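 Exponentially growing MT-4 cells seeded at 1×10^5 cells/mL in RPMI-1640 with 10% FBS, penicillin and streptomycin. Incubated with serial compound dilutions at 37 °C, 5% CO2 for 96 h; viability by MTT. CC50 by linear regression relative to untreated controls; mean of three independent determinations.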

[2] = test system: Yellow fever virus; experiment: Antiviral activity against Yellow fever virus 17D Stamaril Pasteur J07B01 infected in hamster BHK21 cells assessed as inhibition of virus-induced cytopathogenicity after 3 to 4 days by MTT assay; format: functional, cell-based; details: Stamaril Pasteur J07B01, BHK-21
In short: (§1)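 Host cells were seeded in 96-well plates at 3×10^4 cells/well (MDBK) or 5×10^4 cells/well (BHK-21) and grown to confluent monolayers overnight. They were infected at m.o.i. 0.01 in maintenance MEM with 0.5% inactivated FBS. Serial compound dilutions were added after 1 h. Viability was read by MTT after 3–4 days at 37 °C. EC50 was taken by linear regression against untreated controls. Mean of three determinations.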

[3] = test system: Human alphaherpesvirus 1; experiment: Antiviral activity against Human herpesvirus 1 strain KOS infected in african green monkey Vero 76 cells assessed as reduction of virus-induced plaque formation after 3 days using crystal violet staining; format: functional, organism-based; details: Human alphaherpesvirus 1, KOS, 72 h
[4] = Cytotoxicity against MDBK cells after 48 to 96 hrs by MTT assay; format: cell-based, Bos taurus; details: cattle
In short: (§2)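 MDBK seeded at 6×10^5 and BHK at 1×10^6 cells/mL in MEM-Earle's with L-glutamine, 1 mM pyruvate, kanamycin, plus 10% horse serum (MDBK) or 10% FBS (BHK). Cells were grown at 37 °C, 5% CO2 with serial compound dilutions (DMSO stocks diluted in medium). Viability by MTT after 48–96 h. CC50 was taken by linear regression versus untreated controls; three independent determinations.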

[5] = test system: Coxsackievirus B5; experiment: Antiviral activity against Human coxsackievirus B5 Ohio-1 infected in african green monkey Vero 76 cells assessed as reduction of virus-induced plaque formation after 3 days using crystal violet staining; format: functional, organism-based; details: Enterovirus B, Ohio-1, Vero, 72 h
[6] = test system: Human orthopneumovirus; experiment: Antiviral activity against Human respiratory syncytial virus A2 infected in african green monkey Vero 76 cells assessed as reduction of virus-induced plaque formation after 5 days using crystal violet staining; format: functional, organism-based; details: 120 h
[7] = test system: Reovirus sp.; experiment: Antiviral activity against Reovirus type-1 3651 infected in hamster BHK21 cells assessed as inhibition of virus-induced cytopathogenicity after 3 to 4 days by MTT assay; format: functional, organism-based; details: Reovirus sp., 3651, BHK-21; in short: as §1
[8] = test system: Human immunodeficiency virus 1; experiment: Antiviral activity against HIV1 3B infected in human MT4 cells assessed as inhibition of virus-induced cytopathogenicity after 4 days by MTT assay; format: functional, organism-based; details: Human immunodeficiency virus 1, 3B, MT4, 96 h
In short: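 MT-4 cells (1×10^4 per well) were infected with HIV-1 IIIB at 100 CCID50, m.o.i. 0.01, together with serial compound dilutions. Viability was read by MTT after 4 days at 37 °C. EC50 was taken by linear regression versus untreated controls. Mean of three determinations.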

[9] = Cytotoxicity against african green monkey Vero 76 cells after 48 to 96 hrs by crystal violet staining; format: cell-based; details: chlorocebus sabaeus
In short: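 Vero-76 cells were seeded at 4×10^5 cells/mL in D-MEM with L-glutamine, kanamycin and 10% FBS, then exposed to serial compound dilutions at 37 °C, 5% CO2 for 48–96 h. Viability was read by crystal violet staining. 50% cytotoxic concentration by linear regression relative to untreated controls; mean of three independent determinations.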

[10] = Cytotoxicity against BHK21 cells after 48 to 96 hrs by MTT assay; format: cell-based, Mesocricetus auratus, BHK-21; details: hamster; in short: as §2
[11] = Antiviral activity against Bovine viral diarrhea virus 1-NADL infected in MDBK cells assessed as inhibition of virus-induced cytopathogenicity after 3 to 4 days by MTT assay; format: functional, cell-based; details: Bovine viral diarrhea virus isolates and strains; in short: as §1
[12] = test system: Poliovirus 1; experiment: Antiviral activity against Human poliovirus 1 strain Sabin Chat infected in african green monkey Vero 76 cells assessed as virus-induced reduction of plaque formation after 2 days using crystal violet staining; format: functional, cell-based; details: Enterovirus C, 48 h
[13] = Antiviral activity against Vaccinia virus Lister Elstree infected in african green monkey Vero 76 cells assessed as reduction of virus-induced plaque formation after 3 days using crystal violet staining; format: functional, cell-based; details: 72 h
[14] = test system: Vesicular stomatitis Indiana virus; experiment: Antiviral activity against clinical isolate Vesicular stomatitis Indiana virus infected in african green monkey Vero 76 cells assessed as reduction of virus-induced plaque formation after 2 days using crystal violet staining; format: functional, organism-based; details: 48 h

| SMILES | CC50 at 96 h [1] [µM] | EC50 [2] [µM] | EC50 [3] [µM] | CC50 [4] [µM] | EC50 [5] [µM] | EC50 [6] [µM] | EC50 [7] [µM] | EC50 [8] [µM] | CC50 [9] [µM] | CC50 [10] [µM] | EC50 [11] [µM] | EC50 [12] [µM] | EC50 [13] [µM] | EC50 [14] [µM] |
| --- | --- | --- | --- | --- | --- | --- | --- | --- | --- | --- | --- | --- | --- | --- |
| CCOC(=O)C(C)c1nc2cc3cccnc3c(Cl)c2[nH]c1=O (stereo unspecified) | 59 | > 100 | ≥ 100 | > 100 | > 100 | > 100 | > 100 | > 59 | > 100 | > 100 | 19 | ≥ 100 | > 100 | ≥ 100 |
| N#CCn1nnc2c(Cl)c3ncccc3cc21 | 62 | > 100 | 51 | > 100 | > 100 | > 100 | > 100 | > 62 | > 100 | > 100 | 23 | > 100 | > 100 | > 100 |
| Clc1c2ncccc2cc2ncc(-c3ccccc3)nc12 | > 100 | > 100 | > 100 | > 100 | > 100 | > 100 | > 100 | > 100 | > 100 | > 100 | 18 | > 100 | > 100 | > 100 |
| Clc1c2ncccc2cc2nc(-c3ccccc3)c(-c3ccccc3)nc12 | > 100 | > 100 | > 100 | > 100 | > 100 | > 100 | > 100 | > 100 | > 100 | > 100 | > 100 | > 100 | > 100 | > 100 |
| O=[N+]([O-])c1c2cccnc2c(Cl)c2[nH]nnc12 | > 100 | > 100 | > 100 | > 100 | > 100 | > 100 | > 100 | > 100 | > 100 | > 100 | 23 | > 100 | > 100 | > 100 |
| c1cnc2cc3[nH]nnc3cc2c1 | 40 | > 100 | > 100 | > 100 | > 100 | > 100 | > 100 | > 40 | > 100 | > 100 | > 100 | > 100 | > 100 | > 100 |
| O=C(CCl)Cn1nnc2c(Cl)c3ncccc3cc21 | 21 | > 85 | > 100 | 53 | > 100 | > 100 | > 85 | > 21 | > 100 | 85 | > 53 | > 100 | > 100 | > 100 |
| Clc1c2ncccc2cc2nc(CBr)c(CBr)nc12 | 16 | > 100 | > 100 | 20 | > 100 | > 100 | > 100 | > 16 | > 100 | > 100 | > 20 | > 100 | > 100 | > 100 |
| O=c1[nH]c2c(Cl)c3ncccc3cc2nc1-c1ccccc1 | 61 | > 100 | > 100 | > 100 | > 100 | > 100 | 100 | > 61 | > 100 | > 100 | 5 | > 100 | 39 | 100 |
| N#CCn1nnc2cc3cccnc3c(Cl)c21 | 100 | > 100 | > 100 | > 100 | > 100 | > 100 | > 100 | > 100 | > 100 | > 100 | 100 | > 100 | > 100 | > 100 |
| O=C(CCl)Cn1nnc2cc3cccnc3c(Cl)c21 | 23 | > 65 | > 100 | 21 | > 100 | > 100 | > 65 | > 23 | > 100 | 65 | > 21 | > 100 | > 100 | > 100 |
| CC(=O)Nc1ccc(-c2nc3cc4cccnc4c(Cl)c3[nH]2)cc1 | > 100 | > 100 | > 100 | > 100 | > 100 | > 100 | 51 | > 100 | > 100 | > 100 | 11 | > 100 | > 100 | > 100 |
| Nc1ccc(-c2nc3cc4cccnc4c(Cl)c3[nH]2)cc1 | 15 | > 42 | > 100 | 45 | 78 | > 100 | > 42 | > 15 | > 100 | 42 | 10 | > 100 | > 100 | > 100 |
| Clc1c2ncccc2cc2nc(C3CCCCC3)[nH]c12 | 57 | > 26 | > 100 | 73 | 43 | > 100 | > 26 | > 57 | > 100 | 26 | 19 | 80 | ≥ 100 | ≥ 100 |
| Oc1ccnc2c(Cl)c3nccnc3cc12 | 42 | > 85 | 90 | 63 | > 90 | > 90 | > 85 | > 42 | 90 | 85 | > 63 | > 90 | > 90 | > 90 |
| COc1ccccc1-c1nc2cc3cccnc3cc2[nH]1 | 14 | > 32 | > 75 | 11 | 47 | > 75 | > 32 | > 14 | 75 | 32 | ≥ 11 | > 75 | > 75 | > 75 |
| c1ccc(-c2ccc(-c3nc4cc5cccnc5cc4[nH]3)cc2)cc1 | 8 | > 20 | > 80 | ≥ 100 | 3 | > 80 | > 20 | > 8 | 80 | 20 | 60 | > 80 | > 80 | > 80 |
| Clc1ccc(-c2nc3cc4cccnc4cc3[nH]2)cc1 | 100 | > 100 | > 100 | > 100 | 43 | > 100 | > 100 | > 100 | > 100 | > 100 | 18 | > 100 | > 100 | > 100 |
| Clc1ccc(-c2nc3cc4cccnc4cc3[nH]2)cc1Cl | > 100 | > 100 | > 100 | > 100 | > 100 | > 100 | > 100 | > 100 | > 100 | > 100 | > 100 | > 100 | > 100 | > 100 |
